# Reference: ChEMBL document CHEMBL4196022, “Alkynyl-containing phenylthiazoles: Systemically active antibacterial agents effective against methicillin-resistant Staphylococcus aureus (MRSA)” (Eur J Med Chem, 2018)
# Calls of active or inactive are those of the source. No cut-off for these calls is given here. Positions of bridges follow the written chain, without caps; N, C: chain ends. Non-standard residues stand in square brackets, D forms with d. Residues, ends and D or L forms follow the SMILES beside them. *: point of attachment. Ileψ(thiazoline)Cys = CC[C@H](C)[C@H](N)C1=N[C@H](C(=O)*)CS1; dOrn = NCCC[C@@H](N)C(=O)O
# Experiments:
# [1] = Apparent permeability from apical to basolateral side in human Caco2 cells at 10 uM after 60 mins by LC-MS/MS analysis; format: ADME, cell-based; details: caco-2, 1 h
# In short: (§1)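 Caco-2 monolayers were seeded at 1 × 10^5 cells/cm2 and differentiated for three weeks. Test article was at 10 μM (1% DMSO) in HBSS-MES pH 6.5 or HBSS-HEPES pH 7.4 and added to the donor side. Incubation ran 60 min (A→B) or 40 min (B→A), and receiver buffer was analysed by LC/MS/MS. Lucifer yellow and fluorescein checked monolayer integrity. Efflux ratio = Papp(B→A)/Papp(A→B).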
# [2] = Apparent permeability from basolateral to apical side in human Caco2 cells at 10 uM after 60 mins by LC-MS/MS analysis; format: ADME, cell-based; details: caco-2, 1 h
# [3] = Efflux ratio of apparent permeability in human Caco2 cells at 10 uM after 60 mins by LC-MS/MS analysis; format: ADME, cell-based; details: caco-2, 1 h; in short: as §1
# [4] = system: Staphylococcus aureus; assay: Antibacterial activity against methicillin-resistant Staphylococcus aureus NRS107 after 20 hrs by broth microdilution assay; format: functional; details: NRS107, 20 h
# In short: (§2)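 Broth microdilution per CLSI in cation-adjusted Mueller Hinton broth. Compounds serially diluted, in triplicate. Incubation at 37 °C for at least 20 hours. MIC taken as the lowest concentration with no visible bacterial growth.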
# [5] = system: Staphylococcus aureus; assay: Antibacterial activity against methicillin-resistant Staphylococcus aureus USA300 after 20 hrs by broth microdilution assay; format: functional; details: USA300, 20 h; in short: as §2
# [6] = system: Staphylococcus aureus; assay: Bactericidal activity against methicillin-resistant Staphylococcus aureus USA300 up to 18 hrs by broth microdilution assay; format: functional; details: USA300, 18 h, read-out: MBC99.9
# [7] = system: Staphylococcus aureus; assay: Bactericidal activity against methicillin-resistant Staphylococcus aureus NRS107 up to 18 hrs by broth microdilution assay; format: functional; details: NRS107, 18 h, read-out: MBC99.9
# [8] = system: Staphylococcus aureus; assay: Antibacterial activity against methicillin-resistant Staphylococcus aureus NRS119 after 20 hrs by broth microdilution assay; format: functional; details: NRS119, 20 h; in short: as §2
# [9] = system: Staphylococcus aureus; assay: Bactericidal activity against methicillin-resistant Staphylococcus aureus NRS119 up to 18 hrs by broth microdilution assay; format: functional; details: NRS119, 18 h, read-out: MBC99.9
# [10] = system: Staphylococcus aureus; assay: Antibacterial activity against vancomycin-resistant Staphylococcus aureus VRS10 after 20 hrs by broth microdilution assay; format: functional; details: VRS10, 20 h; in short: as §2
# [11] = system: Staphylococcus aureus; assay: Bactericidal activity against methicillin resistant vancomycin-resistant Staphylococcus aureus VRS10 up to 18 hrs by broth microdilution assay; format: functional; details: VRS10, 18 h, read-out: MBC99.9
# [12] = system: Staphylococcus aureus; assay: Antibacterial activity against vancomycin-resistant Staphylococcus aureus VRS11a after 20 hrs by broth microdilution assay; format: functional; in short: as §2
# [13] = system: Staphylococcus aureus; assay: Antibacterial activity against vancomycin-resistant Staphylococcus aureus VRS12 after 20 hrs by broth microdilution assay; format: functional; details: VRS12, 20 h; in short: as §2
# [14] = system: Staphylococcus aureus; assay: Bactericidal activity against methicillin resistant vancomycin-resistant Staphylococcus aureus VRS12 up to 18 hrs by broth microdilution assay; format: functional; details: VRS12, 18 h, read-out: MBC99.9
# In short: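 MBC set up from the MIC plates. Aliquots from wells with no growth spotted onto tryptic soy agar and incubated at 37 °C for at least 18 hours. MBC taken as the lowest concentration giving 99.9% inhibition of bacterial growth.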
# [15] = system: Staphylococcus aureus; assay: Potency index, ratio of vancomycin MIC to compound MIC for antibacterial activity against vancomycin-resistant Staphylococcus aureus VRS10; format: functional
# [16] = system: Staphylococcus aureus; assay: Potency index, ratio of vancomycin MIC to compound MIC for antibacterial activity against vancomycin-resistant Staphylococcus aureus VRS11a; format: functional
# [17] = system: Staphylococcus aureus; assay: Potency index, ratio of vancomycin MIC to compound MIC for antibacterial activity against vancomycin-resistant Staphylococcus aureus VRS12; format: functional
# [18] = system: Staphylococcus aureus; assay: Ratio of MBC to MIC for methicillin-resistant Staphylococcus aureus USA300; format: functional; details: read-out: Ratio
# In short: (§3)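 MBC/MIC ratio. […] MBC by plating no-growth wells onto tryptic soy agar at 37 °C for at least 18 h; taken as the concentration giving 99.9% growth inhibition.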
# [19] = system: Staphylococcus aureus; assay: Ratio of MBC to MIC for methicillin-resistant Staphylococcus aureus NRS107; format: functional; in short: as §3
# [20] = system: Staphylococcus aureus; assay: Ratio of MBC to MIC for methicillin-resistant Staphylococcus aureus NRS119; format: functional; in short: as §3
# [21] = system: Staphylococcus aureus; assay: Ratio of MBC to MIC for vancomycin-resistant Staphylococcus aureus VRS10; format: functional; in short: as §3
# [22] = system: Staphylococcus aureus; assay: Ratio of MBC to MIC for vancomycin-resistant Staphylococcus aureus VRS11a; format: functional; in short: as §3
# [23] = system: Staphylococcus aureus; assay: Ratio of MBC to MIC for vancomycin-resistant Staphylococcus aureus VRS12; format: functional; in short: as §3
# [24] = system: Staphylococcus aureus; assay: Bactericidal activity against methicillin-resistant Staphylococcus aureus NRS123 (USA400) at 4 times MIC after 24 hrs by time kill assay; format: functional, organism-based
# [25] = system: J774; assay: Cytotoxicity against mouse J774 cells assessed as reduction in cell viability up to 16 ug/ml after 24 hrs by MTS assay; format: cell-based; details: j774, 24 h
# In short: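 J774 murine macrophages were grown in DMEM with 10% FBS at 37 °C, 5% CO2. Compounds were tested at 8, 16 and 32 μg/mL in triplicate for 24 h, with a DMSO-matched control. MTS was added for 4 h and absorbance read at 490 nm. Viability is given as % of DMSO control (mean ± SD); Student t-test with Holm-Sidak test.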
# [26] = system: Staphylococcus aureus; assay: Antibacterial activity against methicillin-resistant Staphylococcus aureus NRS123 (USA400) infected in mouse J774 cells at 16 ug/ml after 24 hrs; format: functional, organism-based
# In short: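 J774 macrophages grown in DMEM with 10% FBS at 37 °C, 5% CO2. Infected with USA400 at MOI ~100:1 for 1 h, then washed with gentamicin 50 μg/mL. Treated in triplicate wells for 24 h, washed with gentamicin again and lysed with 0.1% Triton X-100. Lysate plated on tryptic soy agar for 18–22 h; CFU/mL counted.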
# [27] = system: HRT-18 cell line; assay: Cytotoxicity against human HRT18 cells assessed as reduction in cell viability up to 32 ug/ml after 2 hrs by MTS assay; format: cell-based; details: hrt-18, 2 h
# [28] = Selectivity index, ratio of toxic concentration for human HRT18 cells to MIC for methicillin-resistant Staphylococcus aureus; format: toxicity; details: read-out: Selectivity Index
# [29] = system: Staphylococcus aureus; assay: Bactericidal activity against methicillin-resistant Staphylococcus aureus USA300 at 4 times MIC after 24 hrs by time kill assay; format: functional, organism-based
# [30] = biological target: T1, Undecaprenyl-diphosphatase (Escherichia coli (strain K12), UniProt P60932); assay: Inhibition of Escherichia coli UPPP expressed in Escherichia coli C41(DE3) using FPP as substrate preincubated for 15 mins followed by substrate addition measured after 20 mins by malachite green assay
# T1 sequence (P60932 whole entry): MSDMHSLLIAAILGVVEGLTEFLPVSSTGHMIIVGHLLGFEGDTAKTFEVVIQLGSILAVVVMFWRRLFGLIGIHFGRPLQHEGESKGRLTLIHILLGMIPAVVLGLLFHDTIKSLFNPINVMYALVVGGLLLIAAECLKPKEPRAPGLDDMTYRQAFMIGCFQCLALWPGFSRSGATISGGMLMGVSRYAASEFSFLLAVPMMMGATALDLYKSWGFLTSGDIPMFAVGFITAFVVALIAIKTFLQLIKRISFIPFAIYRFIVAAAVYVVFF
smiles,measurement,setting,value
CNC(=C[N+](=O)[O-])NCCSCc1ccc(CN(C)C)o1 [RANITIDINE],Papp,[1],0.27 ×10⁻⁶ cm/s
same,Papp,[2],1.71 ×10⁻⁶ cm/s
same,Ratio,[3],6.3
CCCC#Cc1ccc(-c2nc(C)c(/C(C)=N/NC(=N)N)s2)cc1,MIC,[4],1 µg/mL
same,MIC,[5],1 µg/mL
same,MBC,[6],8 µg/mL
same,MBC,[7],1 µg/mL
same,MIC,[8],1 µg/mL
same,MBC,[9],1 µg/mL
same,MIC,[10],1 µg/mL
same,MBC,[11],2 µg/mL
same,MIC,[12],≤ 0.5 µg/mL
same,MIC,[13],1 µg/mL
same,MBC,[14],1 µg/mL
same,Ratio,[15],>100
same,Ratio,[16],>100
same,Ratio,[17],16
same,Ratio,[18],8
same,Ratio,[19],<=3
same,Ratio,[20],<=3
same,Ratio,[21],<=3
same,Ratio,[22],<=3
same,Ratio,[23],<=3
same,Activity,[24],Active
same,Activity,[25],Non-Toxic
same,Activity,[26],Active
same,Activity,[27],Non-Toxic
same,selectivity ratio,[28],7 to 31
same,Activity,[29],Active
CC[C@H](C)[C@H](N)C1=N[C@H](C(=O)N[C@@H](CC(C)C)C(=O)N[C@H](CCC(=O)O)C(=O)N[C@H](C(=O)N[C@H]2CCCCNC(=O)[C@H](CC(N)=O)NC(=O)[C@@H](CC(=O)O)NC(=O)[C@H](Cc3cnc[nH]3)NC(=O)[C@@H](Cc3ccccc3)NC(=O)[C@H]([C@@H](C)CC)NC(=O)[C@@H](CCCN)NC2=O)[C@@H](C)CC)CS1 [BACITRACIN] ({Ileψ(thiazoline)Cys}-L[dE]IK[dOrn]I[dF]H[dD]N; lactam 4-C),IC50,[30],5.6 µM
